Values after ≈ are worked out from the molar mass of the structure shown.
Columns and labels:
[1] = target: Lysozyme C (Gallus gallus) (UniProt P00698); assay: Renaturation of 0.1 mg/mL reduced hen egg white lysozyme assessed as apparent rate of renaturation at 0.25 mM at pH 8 by Micrococcus lysodeikticus lysis-based enzyme assay in presence of 0.2 mM GSSG
Procedure, shortened: (§1)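 Reduced lysozyme (10 mg/mL) diluted 100-fold into deoxygenated renaturation buffer: 0.1 M bis tris propane–HCl (pH 7.0) or 0.1 M Tris–HCl (pH 8.0), 1 mM EDTA, 0.5 M Gdn HCl, thiol plus GSSG. Mixed by vortexing for 15 s, held at 25 °C. 20 µL aliquots taken at set times and assayed for recovery of enzymatic activity.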

[2] = target: Lysozyme C (Gallus gallus) (UniProt P00698); assay: Renaturation of 0.1 mg/mL reduced hen egg white lysozyme assessed as maximum enzyme activity at 0.25 mM at pH 8 by Micrococcus lysodeikticus lysis-based enzyme assay in presence of 0.2 mM GSSG; design: scale not given: the % may be the effect or the level left; procedure, shortened: as §1
[3] = target: Lysozyme C (Gallus gallus) (UniProt P00698); assay: Renaturation of 0.1 mg/mL reduced hen egg white lysozyme assessed as maximum enzyme activity at 1 mM at pH 8 by Micrococcus lysodeikticus lysis-based enzyme assay in presence of 0.2 mM GSSG; design: scale not given: the % may be the effect or the level left; procedure, shortened: as §1
[4] = Solubility of the compound at pH 8; format: physicochemical; settings: buffer
[5] = target: Lysozyme C (Gallus gallus) (UniProt P00698); assay: Renaturation of 0.1 mg/mL reduced hen egg white lysozyme assessed as apparent rate of renaturation at 1 mM at pH 8 by Micrococcus lysodeikticus lysis-based enzyme assay in presence of 0.2 mM GSSG; procedure, shortened: as §1
[6] = target: Lysozyme C (Gallus gallus) (UniProt P00698); assay: Renaturation of 0.1 mg/mL reduced hen egg white lysozyme assessed as maximum enzyme activity at 2 mM at pH 8 by Micrococcus lysodeikticus lysis-based enzyme assay in presence of 0.2 mM GSSG; design: scale not given: the % may be the effect or the level left; procedure, shortened: as §1
[7] = target: Lysozyme C (Gallus gallus) (UniProt P00698); assay: Renaturation of 0.1 mg/mL reduced hen egg white lysozyme assessed as maximum enzyme activity at 2 mM at pH 7 by Micrococcus lysodeikticus lysis-based enzyme assay in presence of 0.2 mM GSSG; design: scale not given: the % may be the effect or the level left; procedure, shortened: as §1
[8] = target: Lysozyme C (Gallus gallus) (UniProt P00698); assay: Renaturation of 0.1 mg/mL reduced hen egg white lysozyme assessed as apparent rate of renaturation at 0.5 mM at pH 8 by Micrococcus lysodeikticus lysis-based enzyme assay in presence of 0.2 mM GSSG; procedure, shortened: as §1
[9] = target: Lysozyme C (Gallus gallus) (UniProt P00698); assay: Renaturation of 0.1 mg/mL reduced hen egg white lysozyme assessed as apparent rate of renaturation at 0.5 mM at pH 7 by Micrococcus lysodeikticus lysis-based enzyme assay in presence of 0.2 mM GSSG; procedure, shortened: as §1
[10] = target: Lysozyme C (Gallus gallus) (UniProt P00698); assay: Renaturation of 0.1 mg/mL reduced hen egg white lysozyme assessed as maximum enzyme activity at 0.5 mM at pH 8 by Micrococcus lysodeikticus lysis-based enzyme assay in presence of 0.2 mM GSSG; design: scale not given: the % may be the effect or the level left; procedure, shortened: as §1
[11] = target: Lysozyme C (Gallus gallus) (UniProt P00698); assay: Renaturation of 0.1 mg/mL reduced hen egg white lysozyme assessed as maximum enzyme activity at 0.5 mM at pH 7 by Micrococcus lysodeikticus lysis-based enzyme assay in presence of 0.2 mM GSSG; design: scale not given: the % may be the effect or the level left; procedure, shortened: as §1
[12] = Solubility of the compound at pH 7; format: physicochemical; settings: buffer
[13] = target: Lysozyme C (Gallus gallus) (UniProt P00698); assay: Renaturation of 0.1 mg/mL reduced hen egg white lysozyme assessed as apparent rate of renaturation at 2 mM at pH 7 by Micrococcus lysodeikticus lysis-based enzyme assay in presence of 0.2 mM GSSG; procedure, shortened: as §1
[14] = target: Lysozyme C (Gallus gallus) (UniProt P00698); assay: Renaturation of 0.1 mg/mL reduced hen egg white lysozyme assessed as apparent rate of renaturation at 2 mM at pH 8 by Micrococcus lysodeikticus lysis-based enzyme assay in presence of 0.2 mM GSSG; procedure, shortened: as §1
[15] = Dissociation constant, pKa of the compound; format: physicochemical
[16] = target: Lysozyme C (Gallus gallus) (UniProt P00698); assay: Renaturation of 1 mg/mL reduced hen egg white lysozyme assessed as apparent rate of renaturation at 40 mM at pH 7 by Micrococcus lysodeikticus lysis-based enzyme assay in presence of 1 mM GSSG
Procedure, shortened: (§2)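 Reduced lysozyme prepared in 0.1 M acetic acid with 6 M Gdn HCl, pH 2.5, then neutralised to pH 7.0 or 8.0 with KOH and set to 10 mg/mL. Diluted 10-fold into deoxygenated buffer: 0.1 M bis tris propane–HCl (pH 7.0) or Tris–HCl (pH 8.0), 1 mM EDTA, thiol plus GSSG. Final 1 mg/mL protein, 1.7 M Gdn HCl, 25 °C. Aliquots taken over time, diluted and assayed for activity.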

[17] = target: Lysozyme C (Gallus gallus) (UniProt P00698); assay: Renaturation of 1 mg/mL reduced hen egg white lysozyme assessed as maximum enzyme activity at 40 mM at pH 7 by Micrococcus lysodeikticus lysis-based enzyme assay in presence of 1 mM GSSG; design: scale not given: the % may be the effect or the level left; procedure, shortened: as §2
[18] = target: Lysozyme C (Gallus gallus) (UniProt P00698); assay: Renaturation of 1 mg/mL reduced hen egg white lysozyme assessed as apparent rate of renaturation at 40 mM at pH 8 by Micrococcus lysodeikticus lysis-based enzyme assay in presence of 1 mM GSSG; procedure, shortened: as §2
[19] = target: Lysozyme C (Gallus gallus) (UniProt P00698); assay: Renaturation of 1 mg/mL reduced hen egg white lysozyme assessed as maximum enzyme activity at 40 mM at pH 8 by Micrococcus lysodeikticus lysis-based enzyme assay in presence of 1 mM GSSG; design: scale not given: the % may be the effect or the level left; procedure, shortened: as §2
[20] = target: Lysozyme C (Gallus gallus) (UniProt P00698); assay: Renaturation of 1 mg/mL reduced hen egg white lysozyme assessed as apparent rate of renaturation at 20 mM at pH 8 by Micrococcus lysodeikticus lysis-based enzyme assay in presence of 1 mM GSSG
Procedure, shortened: (§3)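 Reduced lysozyme was dissolved in 0.1 M acetic acid with 6 M Gdn HCl (pH 2.5), brought to pH 7.0 or 8.0 with KOH, and set to 10 mg/mL by A280. It was then diluted 10-fold into deoxygenated buffer: 0.1 M bis tris propane–HCl or Tris–HCl, 1.25 M Gdn HCl, 1 mM EDTA, thiol plus GSSG. Final protein was 1 mg/mL, final Gdn HCl 1.7 M, 25 °C. Aliquots taken at intervals and assayed for activity. Errors are standard deviations.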

[21] = target: Lysozyme C (Gallus gallus) (UniProt P00698); assay: Renaturation of 1 mg/mL reduced hen egg white lysozyme assessed as maximum enzyme activity at 10 mM at pH 7 by Micrococcus lysodeikticus lysis-based enzyme assay in presence of 1 mM GSSG; design: scale not given: the % may be the effect or the level left; procedure, shortened: as §3
[22] = target: Lysozyme C (Gallus gallus) (UniProt P00698); assay: Renaturation of 1 mg/mL reduced hen egg white lysozyme assessed as apparent rate of renaturation at 20 mM at pH 7 by Micrococcus lysodeikticus lysis-based enzyme assay in presence of 1 mM GSSG; procedure, shortened: as §3
[23] = target: Lysozyme C (Gallus gallus) (UniProt P00698); assay: Renaturation of 1 mg/mL reduced hen egg white lysozyme assessed as maximum enzyme activity at 20 mM at pH 7 by Micrococcus lysodeikticus lysis-based enzyme assay in presence of 1 mM GSSG; design: scale not given: the % may be the effect or the level left; procedure, shortened: as §3
[24] = Solubility of the compound in water; format: physicochemical; settings: buffer
[25] = target: Lysozyme C (Gallus gallus) (UniProt P00698); assay: Renaturation of 1 mg/mL reduced hen egg white lysozyme assessed as apparent rate of renaturation at 10 mM at pH 7 by Micrococcus lysodeikticus lysis-based enzyme assay in presence of 1 mM GSSG; procedure, shortened: as §3
[26] = target: Lysozyme C (Gallus gallus) (UniProt P00698); assay: Renaturation of 1 mg/mL reduced hen egg white lysozyme assessed as maximum enzyme activity at 20 mM at pH 8 by Micrococcus lysodeikticus lysis-based enzyme assay in presence of 1 mM GSSG; design: scale not given: the % may be the effect or the level left; procedure, shortened: as §3
[27] = target: Lysozyme C (Gallus gallus) (UniProt P00698); assay: Renaturation of 0.1 mg/mL reduced hen egg white lysozyme assessed as apparent rate of renaturation at 3 mM at pH 7 by Micrococcus lysodeikticus lysis-based enzyme assay in presence of 0.2 mM GSSG; procedure, shortened: as §1
[28] = target: Lysozyme C (Gallus gallus) (UniProt P00698); assay: Renaturation of 0.1 mg/mL reduced hen egg white lysozyme assessed as maximum enzyme activity at 3 mM at pH 8 by Micrococcus lysodeikticus lysis-based enzyme assay in presence of 0.2 mM GSSG; design: scale not given: the % may be the effect or the level left; procedure, shortened: as §1
[29] = target: Lysozyme C (Gallus gallus) (UniProt P00698); assay: Renaturation of 0.1 mg/mL reduced hen egg white lysozyme assessed as maximum enzyme activity at 3 mM at pH 7 by Micrococcus lysodeikticus lysis-based enzyme assay in presence of 0.2 mM GSSG; design: scale not given: the % may be the effect or the level left; procedure, shortened: as §1
[30] = target: Lysozyme C (Gallus gallus) (UniProt P00698); assay: Renaturation of 0.1 mg/mL reduced hen egg white lysozyme assessed as apparent rate of renaturation at 3 mM at pH 8 by Micrococcus lysodeikticus lysis-based enzyme assay in presence of 0.2 mM GSSG; procedure, shortened: as §1
[31] = target: Lysozyme C (Gallus gallus) (UniProt P00698); assay: Renaturation of 1 mg/mL reduced hen egg white lysozyme assessed as apparent rate of renaturation at 10 mM at pH 7 by Micrococcus lysodeikticus lysis-based enzyme assay in presence of 0.5 mM GSSG; procedure, shortened: as §3
[32] = target: Lysozyme C (Gallus gallus) (UniProt P00698); assay: Renaturation of 1 mg/mL reduced hen egg white lysozyme assessed as maximum enzyme activity at 10 mM at pH 7 by Micrococcus lysodeikticus lysis-based enzyme assay in presence of 0.5 mM GSSG; design: scale not given: the % may be the effect or the level left; procedure, shortened: as §3
[33] = target: Lysozyme C (Gallus gallus) (UniProt P00698); assay: Renaturation of 1 mg/mL reduced hen egg white lysozyme assessed as apparent rate of renaturation at 10 mM at pH 8 by Micrococcus lysodeikticus lysis-based enzyme assay in presence of 1 mM GSSG; procedure, shortened: as §3
[34] = target: Lysozyme C (Gallus gallus) (UniProt P00698); assay: Renaturation of 1 mg/mL reduced hen egg white lysozyme assessed as maximum enzyme activity at 10 mM at pH 8 by Micrococcus lysodeikticus lysis-based enzyme assay in presence of 1 mM GSSG; design: scale not given: the % may be the effect or the level left; procedure, shortened: as §3

Sequence of Lysozyme C (Gallus gallus) (P00698 whole entry): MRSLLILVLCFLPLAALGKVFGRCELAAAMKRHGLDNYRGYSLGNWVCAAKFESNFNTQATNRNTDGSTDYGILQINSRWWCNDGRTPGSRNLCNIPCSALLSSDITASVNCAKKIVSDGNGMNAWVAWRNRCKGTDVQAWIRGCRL

O=C(OCCOCCOCCS)c1ccccc1
Activity [1]: 0.028 min⁻¹
Activity [2]: 68%
Activity [3]: 2%
solubility [4]: 2000 µM (≈ 541 µg/mL)
Activity [5]: 0.012 min⁻¹

O=C(OCCOCCOCCS)c1ccccc1S
Activity [6]: 62%
Activity [7]: 19%
Activity [8]: 0.041 min⁻¹
Activity [9]: 0.013 min⁻¹
Activity [10]: 58%
Activity [11]: 55%
solubility [12]: 4000 µM (≈ 1210 µg/mL)
Activity [13]: 0.001 min⁻¹
Activity [14]: 0.009 min⁻¹

N[C@@H](CS)C(=O)O [CYSTEINE]
pKa [15]: 8.7

C[N+](C)(C)Cc1ccc(S)cc1
Activity [16]: 0.017 min⁻¹
Activity [17]: 82%
Activity [18]: 0.018 min⁻¹
Activity [19]: 81%

OCCS [2-MERCAPTOETHANOL]
pKa [15]: 9.6

C[N+](C)(CCC[N+](C)(C)Cc1ccc(S)cc1)Cc1ccc(S)cc1.[Br-].[Br-]
Activity [20]: 0.022 min⁻¹
Activity [21]: 83%
Activity [22]: 0.015 min⁻¹
Activity [23]: 86%
Activity [18]: 0.023 min⁻¹
solubility [24]: soluble
Activity [25]: 0.012 min⁻¹
Activity [26]: 88%
Activity [19]: 77%

O=C(OCCOCCOCCS)c1ccc(S)cc1
Activity [27]: 0.02 min⁻¹
Activity [8]: 0.076 min⁻¹
Activity [28]: 16%
Activity [9]: 0.025 min⁻¹
Activity [29]: 23%
Activity [10]: 63%
Activity [11]: 57%
Activity [30]: 0.1 min⁻¹

O=C(OCCOCCOCCOCCS)c1ccc(S)cc1
Activity [27]: 0.045 min⁻¹
Activity [8]: 0.087 min⁻¹
Activity [28]: 43%
Activity [9]: 0.038 min⁻¹
Activity [29]: 36%
Activity [10]: 73%
Activity [11]: 39%
Activity [30]: 0.072 min⁻¹

O=C(OCCOCCOCCOCCS)c1ccccc1S
Activity [27]: 0.01 min⁻¹
Activity [8]: 0.061 min⁻¹
Activity [28]: 27%
Activity [9]: 0.008 min⁻¹
Activity [29]: 2%
Activity [10]: 76%
Activity [11]: 85%
Activity [30]: 0.023 min⁻¹

C[N+](C)(CCCCCC[N+](C)(C)Cc1ccc(S)cc1)Cc1ccc(S)cc1.[Br-].[Br-]
Activity [20]: 0.017 min⁻¹
Activity [31]: 0.013 min⁻¹
Activity [32]: 70%
Activity [21]: 74%
Activity [33]: 0.016 min⁻¹
solubility [24]: soluble
Activity [25]: 0.011 min⁻¹
Activity [34]: 78%
Activity [26]: 49%

O=C(OCCOCCS)c1ccc(S)cc1
Activity [8]: 0.072 min⁻¹
Activity [28]: 9%
Activity [10]: 53%
Activity [30]: 0.08 min⁻¹
